{
  "source": "ChEMBL document CHEMBL1154138",
  "about": "“Antioxidant C-glucosylxanthones from the leaves of Arrabidaea patellifera” (J Nat Prod, 2008)",
  "key": {"[1]": {"system": "Radical scavenging activity", "assay": "Antioxidant activity assessed as ratio of drug concentration to DPPH concentration causing 50% DPPH radical scavenging activity […]", "type": "functional"}, "[2]": {"assay": "Antioxidant activity assessed as protection against peroxyl radical-induced alkaline phosphatase oxidation by fluorimetric assay", "type": "functional", "method_in_brief": "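Microplate assay on pure compounds measuring protection of alkaline phosphatase (ALP) against peroxyl radical-induced loss of activity. EC50 is the antioxidant concentration that protects ALP to 50% from this loss, reported as pEC50.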"}, "Plasmodium falciparum": {"system": "Plasmodium falciparum", "assay": "Antiplasmodial activity against chloroquine-sensitive Plasmodium falciparum 3D7 by [3H]hypoxanthine incorporation assay", "type": "functional, organism-based"}},
  "note": "pEC50, pIC50: −log10 of the molar value.",
  "data": [
    {"smiles": "O=c1c(O)c(-c2ccc(O)c(O)c2)oc2cc(O)cc(O)c12", "note": "[QUERCETIN]", "values": [
      {"measurement": "Ratio", "setting": "[1]", "result": 0.092},
      {"measurement": "pEC50", "setting": "[2]", "result": 6.00}
    ]},
    {"smiles": "O=C(/C=C/c1ccc(O)cc1)O[C@@H]1[C@@H](O)[C@H](c2c(O)cc3oc4cc(O)c(O)cc4c(=O)c3c2O)O[C@H](CO)[C@H]1O", "values": [
      {"measurement": "pIC50", "setting": "Plasmodium falciparum", "result": 4.74},
      {"measurement": "Ratio", "setting": "[1]", "result": 0.16},
      {"measurement": "pEC50", "setting": "[2]", "result": 6.08}
    ]},
    {"smiles": "O=C(/C=C/c1ccccc1)O[C@@H]1[C@@H](O)[C@H](c2c(O)cc3oc4cc(O)c(O)cc4c(=O)c3c2O)O[C@H](CO)[C@H]1O", "values": [
      {"measurement": "Ratio", "setting": "[1]", "result": 0.16},
      {"measurement": "pEC50", "setting": "[2]", "result": 6.01}
    ]},
    {"smiles": "O=c1c2cc(O)c(O)cc2oc2cc(O)c([C@@H]3O[C@H](CO)[C@@H](O)[C@H](O)[C@H]3O)c(O)c12", "note": "[MANGIFERIN]", "values": [
      {"measurement": "pIC50", "setting": "Plasmodium falciparum", "result": 4.62},
      {"measurement": "Ratio", "setting": "[1]", "result": 0.12},
      {"measurement": "pEC50", "setting": "[2]", "result": 5.90}
    ]},
    {"smiles": "O=C(/C=C/c1ccc(O)c(O)c1)O[C@@H]1[C@@H](O)[C@H](c2c(O)cc3oc4cc(O)c(O)cc4c(=O)c3c2O)O[C@H](CO)[C@H]1O", "values": [
      {"measurement": "Ratio", "setting": "[1]", "result": 0.1},
      {"measurement": "pEC50", "setting": "[2]", "result": 5.93}
    ]},
    {"smiles": "O=C(O[C@@H]1[C@@H](O)[C@H](c2c(O)cc3oc4cc(O)c(O)cc4c(=O)c3c2O)O[C@H](CO)[C@H]1O)c1ccc(O)cc1", "values": [
      {"measurement": "pIC50", "setting": "Plasmodium falciparum", "result": 4.58},
      {"measurement": "Ratio", "setting": "[1]", "result": 0.11},
      {"measurement": "pEC50", "setting": "[2]", "result": 6.01}
    ]},
    {"smiles": "O=C(/C=C/c1ccc(O)cc1)OC[C@H]1O[C@@H](c2c(O)cc3oc4cc(O)c(O)cc4c(=O)c3c2O)[C@H](O)[C@@H](O)[C@@H]1O", "values": [
      {"measurement": "pIC50", "setting": "Plasmodium falciparum", "result": "< 4.42"},
      {"measurement": "Ratio", "setting": "[1]", "result": 0.23},
      {"measurement": "pEC50", "setting": "[2]", "result": 5.83}
    ]}
  ]
}
